Data: ChEMBL document CHEMBL2380244, “Optimized chemical probes for REV-ERBα” (J Med Chem, 2013)
Activity calls are given as the source filed them. No cut-off for these calls is given here.

Legend:
[1] = biological target: T1, Oxysterols receptor LXR-alpha (Homo sapiens, UniProt Q13133); assay: Binding affinity to LXRalpha (unknown origin) by radioligand displacement assay
T1 sequence (Q13133 whole entry): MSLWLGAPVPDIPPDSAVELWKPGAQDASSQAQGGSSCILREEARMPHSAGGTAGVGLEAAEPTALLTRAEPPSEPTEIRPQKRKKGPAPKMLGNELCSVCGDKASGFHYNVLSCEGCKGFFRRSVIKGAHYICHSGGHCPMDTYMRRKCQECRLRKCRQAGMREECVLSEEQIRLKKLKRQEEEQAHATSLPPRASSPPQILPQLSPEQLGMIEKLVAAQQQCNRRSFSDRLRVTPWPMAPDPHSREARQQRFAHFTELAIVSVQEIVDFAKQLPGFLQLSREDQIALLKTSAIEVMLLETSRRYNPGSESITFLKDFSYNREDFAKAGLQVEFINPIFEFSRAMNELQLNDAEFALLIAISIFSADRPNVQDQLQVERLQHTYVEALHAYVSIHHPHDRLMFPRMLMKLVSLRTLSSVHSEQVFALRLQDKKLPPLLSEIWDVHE

Homo sapiens = organism: Homo sapiens; assay: Selectivity ratio of IC50 for LXRalpha (unknown origin) to EC50 for biotinylated REV-ERBalpha (unknown origin)
[2] = biological target: T2, Nuclear receptor subfamily 1 group D member 1 (Homo sapiens) (UniProt P20393); assay: Agonist activity at REV-ERBalpha in human U2OS cells assessed as delay of peak of second cycle at 20 uM by luciferase reporter gene assay relative to DMSO-treated control; format: cell-based
T2 sequence (whole entry): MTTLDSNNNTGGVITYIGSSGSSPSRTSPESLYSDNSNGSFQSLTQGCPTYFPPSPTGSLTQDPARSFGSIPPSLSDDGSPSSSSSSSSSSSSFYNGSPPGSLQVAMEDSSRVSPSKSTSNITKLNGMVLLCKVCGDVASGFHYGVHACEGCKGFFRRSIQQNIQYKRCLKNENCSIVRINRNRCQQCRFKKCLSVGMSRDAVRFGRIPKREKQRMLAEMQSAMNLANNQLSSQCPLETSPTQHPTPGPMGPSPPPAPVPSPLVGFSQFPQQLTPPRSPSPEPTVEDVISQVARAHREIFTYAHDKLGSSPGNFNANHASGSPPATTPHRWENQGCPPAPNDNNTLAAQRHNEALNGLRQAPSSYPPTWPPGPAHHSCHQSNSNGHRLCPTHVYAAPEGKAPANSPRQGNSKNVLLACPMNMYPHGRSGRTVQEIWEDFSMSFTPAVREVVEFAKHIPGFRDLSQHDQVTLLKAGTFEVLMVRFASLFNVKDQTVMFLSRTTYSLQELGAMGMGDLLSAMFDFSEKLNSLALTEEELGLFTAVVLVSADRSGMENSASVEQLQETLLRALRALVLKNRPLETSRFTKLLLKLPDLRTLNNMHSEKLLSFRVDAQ
How it was run: (§1)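 U2OS cells stably carrying a mouse Bmal1-promoter luciferase reporter (hygromycin-selected clone) seeded at confluence in 384-well format. Rhythms synchronized by media change and checked over 48 h. Compound added, then bioluminescence recorded in real time every 20 min for 72 h in a temperature-controlled luminometer. Cells then washed and recovery oscillations in full growth medium monitored as a toxicity counter-screen.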

[3] = biological target: T2, Nuclear receptor subfamily 1 group D member 1 (Homo sapiens); assay: Agonist activity at REV-ERBalpha in human U2OS cells assessed as suppression of BMAL1 expression at 20 uM after 40 hrs by luciferase reporter gene assay relative to DMSO-treated control; format: cell-based; how it was run: as §1
[4] = biological target: T3, Nuclear receptor subfamily 1 group D member 1 (Homo sapiens, UniProt P20393); assay: Agonist activity at biotinylated REV-ERBalpha (unknown origin) assessed as increase in biotinylated NCOR peptide recruitment after 1 hr by FRET assay
T3 sequence (P20393 whole entry): T2 sequence (whole entry)
How it was run: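 TR-FRET: 20 nM biotinylated REV-ERBα pre-complexed with 10 nM APC-streptavidin, excess biotin added, then mixed with 20 nM biotinylated NCOR1 on 10 nM Eu-streptavidin. MOPS pH 7.5 buffer with NaF, CHAPS, BSA and 10 mM DTT. Added to compound (serial DMSO dilutions of 10 mM stocks), 1 h at RT, Eu/APC read. Data normalized to basal and minimal HTRF, fitted to a 4-parameter logistic.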

[5] = biological target: T4, Oxysterols receptor LXR-alpha (Homo sapiens) (UniProt Q13133); assay: Agonist activity at LXRalpha in human THP1 cells assessed as effect on LPS-stimulated ABCA1 mRNA expression at 1 uM after 6 hrs by RT-qPCR analysis; format: cell-based; details: THP-1
T4 sequence (whole entry): T1 sequence (Q13133 whole entry)
How it was run: (§2)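 THP-1 cells (RPMI1640 + 10% FBS, kept at 3×10^5–8×10^5 cells/mL) stimulated with LPS 10 mcg/mL with DMSO or compound at 1 μM, in triplicate. After six hours the cells were lysed and transcripts quantified by RT-qPCR against TATA box binding protein as housekeeping gene. Groups compared by one-way ANOVA with post-hoc Dunnett's.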

[6] = biological target: T2, Nuclear receptor subfamily 1 group D member 1 (Homo sapiens); assay: Agonist activity at REV-ERBalpha in human THP1 cells assessed as downregulation of LPS-stimulated IL-6 mRNA expression at 1 uM after 6 hrs by RT-qPCR analysis; format: cell-based; details: THP-1; how it was run: as §2
THP-1 = assay: Cytotoxicity against human THP1 cells assessed as cell viability measured ATP level at 10 uM after 6 hrs by celltiter-glo assay; format: cell-based; details: thp-1, 6 h
How it was run: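 THP-1 cells incubated six hours with compound. CellTiter-Glo added for 15 min, then luminescence read.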

[7] = biological target: T2, Nuclear receptor subfamily 1 group D member 1 (Homo sapiens); assay: Agonist activity at REV-ERBalpha in human U2OS cells assessed as suppression of BMAL1 oscillation measured for 72 hrs by luciferase reporter gene assay; format: cell-based; how it was run: as §1
[8] = biological target: T2, Nuclear receptor subfamily 1 group D member 1 (Homo sapiens); assay: Agonist activity at biotinylated REV-ERBalpha (unknown origin) assessed as biotinylated PGC1-beta peptide recruitment after 20 mins by Greiner assay
How it was run: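 Biotinylated peptides (final 20 nM) with Eu-W1024 streptavidin (final 20 nM), 20 min RT. Biotinylated REV-ERBα (20 nM) with APC-streptavidin (10 nM), 20 min RT, then 20-fold excess biotin, 15 min RT. Receptor solution added to peptide plates, Eu/APC TR-FRET read. Four wells per peptide averaged, with standard deviation.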

[9] = biological target: T2, Nuclear receptor subfamily 1 group D member 1 (Homo sapiens); assay: Agonist activity at REV-ERBalpha in human THP1 cells assessed as downregulation of LPS-stimulated IL-6 mRNA expression at 10 uM after 6 hrs by RT-qPCR analysis; format: cell-based; details: THP-1
How it was run: (§3)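 THP-1 cells sub-cultured in RPMI1640 with 10% FBS, stimulated with LPS 10 μg/mL in presence of DMSO or compound at 10 μM. Transcript read-out by RT-qPCR, normalized to TATA box binding protein.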

[10] = biological target: T4, Oxysterols receptor LXR-alpha (Homo sapiens); assay: Agonist activity at LXRalpha in human THP1 cells assessed as upregulation of LPS-stimulated ABCA1 mRNA expression at 10 uM after 6 hrs by RT-qPCR analysis; format: cell-based; details: THP-1; how it was run: as §3

IC50 [1] | Ratio IC50/EC50 (Homo sapiens) | TIME [2] | Activity [3] | EC50 [4] | Activity [5] | Activity [6] | Activity [7] | Activity [8] | Activity [9] | Activity [10] | Structure (SMILES) | Activity (THP-1)
10 µM | 25 | 0.5 h | 42% | 0.4 µM |  |  |  |  |  |  | COc1cccc(CN(Cc2cccnc2)Cc2ccc([N+](=O)[O-])s2)c1 | 
20 µM |  | 0 h | 23% | 0.2 µM | inactive | Active |  |  |  |  | N#Cc1ccc(CN(Cc2ccc(Cl)cc2)Cc2cccnc2)s1 | Non-toxic
13 µM | 79 |  |  | 0.16 µM |  |  |  |  |  |  | O=[N+]([O-])c1ccc(CN(Cc2ccc(Cl)cc2)Cc2cccnc2)s1 | 
40 µM | 250 | 0 h | 23% | 0.16 µM |  |  |  |  |  |  | Cc1ccc(CN(Cc2cccnc2)Cc2ccc([N+](=O)[O-])s2)cc1 | 
63 µM | 1260 | 0 h | 21% | 0.05 µM | inactive | Active | Dose-dependent effect |  |  |  | Cc1cc(Cl)ccc1CN(Cc1ccc(Cl)cc1)Cc1ccc([N+](=O)[O-])s1 | Non-toxic
32 µM | 160 | 0 h | 37% | 0.2 µM |  |  |  |  |  |  | Cc1ccccc1CN(Cc1cccnc1)Cc1ccc([N+](=O)[O-])s1 | 
40 µM | 100 | 0 h | 24% | 0.4 µM |  |  |  |  |  |  | Clc1ccc(CN(Cc2cccnc2)Cc2cc3ccccc3s2)cc1 | 
16 µM | 40 |  |  | 0.4 µM |  |  |  |  |  |  | O=[N+]([O-])c1ccc(CN(Cc2cccnc2)Cc2cccc(C(F)(F)F)c2)s1 | 
25 µM | 130 | 0.8 h | 41% | 0.2 µM |  |  |  |  |  |  | Cc1cccc(CN(Cc2cccnc2)Cc2ccc([N+](=O)[O-])s2)c1 | 
16 µM | 79 | 0 h | 37% | 0.2 µM | inactive | Active |  |  |  |  | N#Cc1ccc(CN(Cc2cccnc2)Cc2ccc(F)c(F)c2)s1 | Non-toxic
40 µM | 250 | 0 h | 14% | 0.16 µM | inactive | Active |  |  |  |  | O=[N+]([O-])c1ccc(CN(Cc2ccc(F)cc2)Cc2cccnc2)s1 | Non-toxic
 |  |  |  | 0.2 µM |  |  |  |  |  |  | N#Cc1ccc(CN(Cc2ccc(F)cc2)Cc2cccnc2)s1 | 
 |  | 1.3 h | 14% |  |  |  |  | Dose-dependent effect |  |  | CCOC(=O)N1CCC(CN(Cc2ccc(Cl)cc2)Cc2ccc([N+](=O)[O-])s2)C1 (stereo unspecified) | 
16 µM | 100 | 0 h | 21% | 0.16 µM |  |  |  |  |  |  | CC(C)CCN(Cc1ccc(Cl)cc1)Cc1ccc([N+](=O)[O-])s1 | 
5 µM | 10 | 0 h | 6% | 0.5 µM |  |  |  | Dose-dependent effect | Active | Active | CC(C)(C)OC(=O)CN(Cc1ccc(Cl)cc1)Cc1ccc([N+](=O)[O-])s1 [GSK-4112] | 
32 µM | 130 | 0 h | 16% | 0.25 µM |  |  |  |  |  |  | Cc1sc(CN(Cc2ccc(Cl)cc2)Cc2cccnc2)cc1Br | 
40 µM | 63 | 0 h | 30% | 0.63 µM |  |  |  |  |  |  | Clc1ccc(CN(Cc2cccnc2)Cc2sccc2-n2cccc2)cc1 | 
32 µM | 160 |  |  | 0.2 µM |  |  |  |  |  |  | COc1ccc(CN(Cc2cccnc2)Cc2ccc([N+](=O)[O-])s2)cc1 | 
20 µM | 320 | 0 h | 38% | 0.063 µM |  |  |  |  |  |  | O=[N+]([O-])c1ccc(CN(Cc2ccc(Cl)cc2)Cc2ccccc2F)s1 | 
6.3 µM | 10 | 0 h | 27% | 0.63 µM |  |  |  |  |  |  | N#Cc1ccc(CN(Cc2cccnc2)Cc2cc(F)ccc2F)s1 | 

Structure (SMILES) | IC50 [1] | Ratio IC50/EC50 (Homo sapiens) | TIME [2] | Activity [3] | EC50 [4] | Activity [5] | Activity [6] | Activity [7] | Activity [8] | Activity [9] | Activity [10] | Activity (THP-1)
O=[N+]([O-])c1ccc(CN(Cc2ccccc2)Cc2ccc(Cl)cc2)s1 | > 100 µM | > 1000 |  |  | 0.1 µM |  |  |  |  |  |  | 
Clc1ccc(CN(Cc2cccnc2)Cc2nccs2)cc1 | 50 µM |  |  |  | > 50 µM |  |  |  |  |  |  | 
N#Cc1ccc(CN(Cc2cccnc2)Cc2ccccc2F)s1 | 32 µM |  | 0 h | 6% | > 50 µM |  |  |  |  |  |  | 
Clc1ccc(CN(Cc2cccnc2)Cc2ncc[nH]2)cc1 | > 100 µM |  |  |  | > 50 µM |  |  |  |  |  |  | 
CCCCCNC(=O)N1CCC(CN(Cc2ccc(Cl)cc2)Cc2ccc([N+](=O)[O-])s2)C1 (stereo unspecified) [SR9011] |  |  | 1.3 h | 20% | > 50 µM |  |  |  | Dose-dependent effect |  |  | 
COc1ccc(CN(Cc2cccnc2)Cc2ccc(C#N)s2)cc1 | > 100 µM | > 160 |  |  | 0.63 µM |  |  |  |  |  |  | 
